Experimental findings from ChEMBL document CHEMBL4266033, “Neolymphostin A Is a Covalent Phosphoinositide 3-Kinase (PI3K)/Mammalian Target of Rapamycin (mTOR) Dual Inhibitor That Employs an Unusual Electrophilic Vinylogous Ester” (J Med Chem, 2018) are described below.

A word on the Kd: it is the equilibrium constant for the complex coming apart. Read a high Kd as weaker binding. Broadly, the IC50 is the midpoint of a concentration-inhibition curve.

Calls of active or inactive are those of the source. The calls are words filed in the database; no cut-off is given here.

Assay [1] addresses T1, Phosphatidylinositol 4,5-bisphosphate 3-kinase catalytic subunit alpha isoform (Homo sapiens, UniProt P42336). Put plainly: Binding affinity to human PI3Kalpha after 1 hr by KINOMEscan assay.
The target in assay [2] is Phosphatidylinositol 4,5-bisphosphate 3-kinase catalytic subunit beta isoform (Homo sapiens, UniProt P42338). Put plainly: Binding affinity to human PI3Kbeta after 1 hr by KINOMEscan assay.
Sequence of Phosphatidylinositol 4,5-bisphosphate 3-kinase catalytic subunit beta isoform (P42338 whole entry, canonical isoform): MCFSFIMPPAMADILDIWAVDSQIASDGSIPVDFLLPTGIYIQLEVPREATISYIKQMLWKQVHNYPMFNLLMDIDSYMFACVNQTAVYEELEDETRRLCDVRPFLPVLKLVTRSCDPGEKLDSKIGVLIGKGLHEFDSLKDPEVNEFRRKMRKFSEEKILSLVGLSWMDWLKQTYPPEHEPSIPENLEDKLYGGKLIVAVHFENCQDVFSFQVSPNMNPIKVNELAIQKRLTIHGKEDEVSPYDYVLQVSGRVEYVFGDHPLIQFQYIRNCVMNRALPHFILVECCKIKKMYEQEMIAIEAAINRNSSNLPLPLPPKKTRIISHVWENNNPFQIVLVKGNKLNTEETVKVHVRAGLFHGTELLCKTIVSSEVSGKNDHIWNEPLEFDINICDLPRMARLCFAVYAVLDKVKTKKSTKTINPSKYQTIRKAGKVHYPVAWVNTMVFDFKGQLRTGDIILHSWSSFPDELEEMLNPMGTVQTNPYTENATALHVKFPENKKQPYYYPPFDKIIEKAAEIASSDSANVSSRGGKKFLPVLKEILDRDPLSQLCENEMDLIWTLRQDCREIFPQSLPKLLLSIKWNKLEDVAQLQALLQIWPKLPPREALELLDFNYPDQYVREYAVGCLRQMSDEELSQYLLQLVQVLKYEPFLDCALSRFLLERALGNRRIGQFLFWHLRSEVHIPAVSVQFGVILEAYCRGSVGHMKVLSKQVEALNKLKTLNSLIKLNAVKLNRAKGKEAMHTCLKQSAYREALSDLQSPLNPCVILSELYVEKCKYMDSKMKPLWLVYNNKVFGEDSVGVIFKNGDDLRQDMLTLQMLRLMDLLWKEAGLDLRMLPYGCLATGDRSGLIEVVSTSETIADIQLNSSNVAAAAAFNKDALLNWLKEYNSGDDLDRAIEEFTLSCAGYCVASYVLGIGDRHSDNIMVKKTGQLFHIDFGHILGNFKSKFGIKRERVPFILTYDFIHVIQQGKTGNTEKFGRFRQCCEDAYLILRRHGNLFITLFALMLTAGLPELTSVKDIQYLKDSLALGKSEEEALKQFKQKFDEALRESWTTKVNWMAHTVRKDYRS
For assay [3], the target named is Phosphatidylinositol 4,5-bisphosphate 3-kinase catalytic subunit gamma isoform (Homo sapiens, UniProt P48736). Put plainly: Binding affinity to human PI3Kgamma after 1 hr by KINOMEscan assay.
Sequence of Phosphatidylinositol 4,5-bisphosphate 3-kinase catalytic subunit gamma isoform (P48736 whole entry, canonical isoform): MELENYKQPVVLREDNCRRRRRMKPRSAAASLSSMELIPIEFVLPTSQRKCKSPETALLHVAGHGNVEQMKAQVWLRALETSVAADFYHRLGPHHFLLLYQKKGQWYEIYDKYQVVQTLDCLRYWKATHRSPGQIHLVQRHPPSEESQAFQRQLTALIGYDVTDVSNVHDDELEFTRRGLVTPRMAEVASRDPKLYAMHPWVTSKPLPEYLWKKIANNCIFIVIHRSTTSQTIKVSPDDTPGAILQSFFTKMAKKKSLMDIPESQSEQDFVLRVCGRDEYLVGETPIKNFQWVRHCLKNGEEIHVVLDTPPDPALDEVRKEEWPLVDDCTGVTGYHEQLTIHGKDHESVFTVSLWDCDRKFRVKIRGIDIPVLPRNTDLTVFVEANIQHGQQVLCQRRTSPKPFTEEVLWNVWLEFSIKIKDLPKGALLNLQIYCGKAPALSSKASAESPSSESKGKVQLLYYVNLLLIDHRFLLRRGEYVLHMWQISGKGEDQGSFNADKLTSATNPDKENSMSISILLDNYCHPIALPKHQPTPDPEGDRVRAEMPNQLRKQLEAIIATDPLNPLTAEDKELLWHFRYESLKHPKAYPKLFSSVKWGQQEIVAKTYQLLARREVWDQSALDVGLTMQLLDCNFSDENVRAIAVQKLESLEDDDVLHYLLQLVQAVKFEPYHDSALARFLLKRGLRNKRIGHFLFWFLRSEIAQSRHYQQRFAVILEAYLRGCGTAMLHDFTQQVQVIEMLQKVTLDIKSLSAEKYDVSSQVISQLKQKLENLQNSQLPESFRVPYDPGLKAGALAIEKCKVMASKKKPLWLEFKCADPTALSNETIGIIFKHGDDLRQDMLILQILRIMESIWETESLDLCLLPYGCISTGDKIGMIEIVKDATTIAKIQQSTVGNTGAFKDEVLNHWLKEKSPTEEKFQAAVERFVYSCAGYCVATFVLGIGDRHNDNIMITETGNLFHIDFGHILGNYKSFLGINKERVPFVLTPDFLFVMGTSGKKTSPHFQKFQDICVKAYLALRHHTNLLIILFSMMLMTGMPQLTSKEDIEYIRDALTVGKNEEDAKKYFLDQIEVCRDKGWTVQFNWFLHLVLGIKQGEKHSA
The target of assay [4] is T2, Phosphatidylinositol 4,5-bisphosphate 3-kinase catalytic subunit delta isoform (Homo sapiens, UniProt O00329).
T2 sequence (O00329 whole entry): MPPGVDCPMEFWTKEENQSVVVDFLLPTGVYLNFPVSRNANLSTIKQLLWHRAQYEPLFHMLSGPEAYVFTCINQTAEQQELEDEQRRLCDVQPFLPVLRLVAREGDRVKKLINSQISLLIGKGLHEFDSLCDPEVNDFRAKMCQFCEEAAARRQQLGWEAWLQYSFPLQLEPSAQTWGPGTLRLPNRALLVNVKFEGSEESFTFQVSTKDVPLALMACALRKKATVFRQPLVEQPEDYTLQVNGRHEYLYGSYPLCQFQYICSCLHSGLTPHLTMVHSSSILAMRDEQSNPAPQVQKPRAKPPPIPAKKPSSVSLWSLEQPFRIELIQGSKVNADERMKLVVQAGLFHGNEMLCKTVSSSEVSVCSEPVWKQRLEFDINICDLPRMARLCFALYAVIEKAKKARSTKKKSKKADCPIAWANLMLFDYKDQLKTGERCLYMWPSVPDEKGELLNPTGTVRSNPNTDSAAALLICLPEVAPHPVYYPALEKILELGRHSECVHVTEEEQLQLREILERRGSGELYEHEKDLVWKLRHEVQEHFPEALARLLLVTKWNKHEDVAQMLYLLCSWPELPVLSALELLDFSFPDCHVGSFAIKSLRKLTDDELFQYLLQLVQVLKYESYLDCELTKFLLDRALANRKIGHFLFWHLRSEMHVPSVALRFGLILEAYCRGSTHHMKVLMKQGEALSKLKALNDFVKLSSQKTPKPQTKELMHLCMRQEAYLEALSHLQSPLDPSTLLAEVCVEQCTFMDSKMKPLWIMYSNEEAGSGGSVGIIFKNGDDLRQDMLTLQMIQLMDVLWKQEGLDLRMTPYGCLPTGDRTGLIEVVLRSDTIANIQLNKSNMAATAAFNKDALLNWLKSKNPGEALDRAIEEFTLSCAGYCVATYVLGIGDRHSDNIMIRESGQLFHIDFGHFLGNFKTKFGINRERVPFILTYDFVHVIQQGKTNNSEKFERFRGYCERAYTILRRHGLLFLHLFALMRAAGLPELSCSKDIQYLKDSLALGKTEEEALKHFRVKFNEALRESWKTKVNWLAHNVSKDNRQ
Put plainly: Binding affinity to human PI3Kdelta after 1 hr by KINOMEscan assay.

For assay [5], the target named is Tyrosine-protein kinase Lck (Homo sapiens, UniProt P06239). Put plainly: Binding affinity to human LCK after 1 hr by KINOMEscan assay.
Sequence of Tyrosine-protein kinase Lck (P06239 whole entry): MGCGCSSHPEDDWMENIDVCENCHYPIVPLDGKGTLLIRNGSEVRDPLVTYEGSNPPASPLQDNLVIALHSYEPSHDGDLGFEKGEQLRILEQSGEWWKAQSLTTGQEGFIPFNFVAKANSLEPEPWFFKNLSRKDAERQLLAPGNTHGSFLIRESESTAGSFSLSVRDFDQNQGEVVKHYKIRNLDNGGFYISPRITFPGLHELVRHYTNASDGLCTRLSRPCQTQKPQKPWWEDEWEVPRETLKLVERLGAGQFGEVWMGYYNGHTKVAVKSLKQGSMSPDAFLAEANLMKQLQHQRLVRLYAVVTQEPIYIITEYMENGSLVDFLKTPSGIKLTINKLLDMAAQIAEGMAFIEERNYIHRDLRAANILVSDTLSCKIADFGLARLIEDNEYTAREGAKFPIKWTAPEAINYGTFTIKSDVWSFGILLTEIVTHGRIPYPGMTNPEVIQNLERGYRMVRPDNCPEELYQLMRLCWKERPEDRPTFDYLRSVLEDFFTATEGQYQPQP
Assay [6] has as its target Serine/threonine-protein kinase mTOR (Homo sapiens, UniProt P42345). Put plainly: Binding affinity to human mTOR after 1 hr by KINOMEscan assay.
In assay [7] the target is Mitogen-activated protein kinase 8 (Homo sapiens) (UniProt P45983). Put plainly: Binding affinity to human JNK1 at 1 uM after 1 hr by KINOMEscan assay.
Sequence of Mitogen-activated protein kinase 8 (Homo sapiens) (P45983 whole entry): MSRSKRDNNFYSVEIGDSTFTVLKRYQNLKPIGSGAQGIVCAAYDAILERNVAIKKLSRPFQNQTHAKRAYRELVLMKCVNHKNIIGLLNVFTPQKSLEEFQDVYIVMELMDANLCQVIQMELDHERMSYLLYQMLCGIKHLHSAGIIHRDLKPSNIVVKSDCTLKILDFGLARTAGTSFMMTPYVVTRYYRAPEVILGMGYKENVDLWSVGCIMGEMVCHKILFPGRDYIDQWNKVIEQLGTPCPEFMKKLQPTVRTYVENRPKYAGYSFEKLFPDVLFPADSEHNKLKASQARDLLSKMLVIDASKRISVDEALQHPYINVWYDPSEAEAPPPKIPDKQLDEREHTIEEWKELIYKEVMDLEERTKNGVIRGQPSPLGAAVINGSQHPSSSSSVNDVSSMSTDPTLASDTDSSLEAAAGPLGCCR
The target of assay [8] is Mitogen-activated protein kinase 9 (Homo sapiens) (UniProt P45984). Put plainly: Binding affinity to human JNK2 at 1 uM after 1 hr by KINOMEscan assay.
Sequence of Mitogen-activated protein kinase 9 (Homo sapiens) (P45984 whole entry, looked up): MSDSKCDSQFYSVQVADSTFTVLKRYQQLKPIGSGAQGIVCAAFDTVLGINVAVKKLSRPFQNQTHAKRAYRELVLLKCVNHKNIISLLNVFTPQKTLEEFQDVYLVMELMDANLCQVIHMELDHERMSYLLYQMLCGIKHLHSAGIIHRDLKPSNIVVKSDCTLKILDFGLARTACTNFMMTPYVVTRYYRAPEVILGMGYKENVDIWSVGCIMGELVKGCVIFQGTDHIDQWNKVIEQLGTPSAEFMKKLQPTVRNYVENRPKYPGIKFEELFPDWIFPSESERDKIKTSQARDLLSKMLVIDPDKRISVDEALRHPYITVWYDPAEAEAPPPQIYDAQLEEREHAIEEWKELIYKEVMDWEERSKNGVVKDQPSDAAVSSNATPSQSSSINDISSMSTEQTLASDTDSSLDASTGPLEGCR
Assay [9] in a line: Inhibition of PI3K in human HeLa cells assessed as reduction in EGF-stimulated AKT phosphorylation at S473 preincubated for 10 mins followed by EGF stimulation measured after 5 mins by Western blot analysis. Format: cell-based. An outline of the steps:
(§1)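 HeLa cells were serum-starved overnight, pretreated with compound for 10 min, then stimulated with 10 ng mL-1 EGF for 5 min. Lysis was in boiling SDS sample buffer, with protein quantified at 660 nm. Equal protein was resolved by SDS-PAGE and Western blotted for pEGFR Tyr1068, pAKT Ser473/Thr308, and pERK1/2 Thr202/Tyr204 with total proteins and GAPDH, detected by ECL.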
(In general: A western blot detects proteins with antibodies after separation by electrophoresis.)

Assay [10] in a line: Inhibition of PI3K in human HeLa cells assessed as reduction in EGF-stimulated AKT phosphorylation at T308 preincubated for 10 mins followed by EGF stimulation measured after 5 mins by Western blot analysis. Format: cell-based. The procedure, abridged: as §1
Assay [11] has as its target Epidermal growth factor receptor (Homo sapiens) (UniProt P00533). Put plainly: Inhibition of EGFR in human HeLa cells assessed as reduction in EGF-stimulated EGFR phosphorylation at 0.3 to 100 nM preincubated for 10 mins followed by EGF stimulation measured after 5 mins by Western blot analysis. It counts as cell-based. An outline of the steps:
as §1

For assay [12], the target named is T1, Phosphatidylinositol 4,5-bisphosphate 3-kinase catalytic subunit alpha isoform. Put plainly: Binding affinity to human PI3Kalpha equilibrate for 6 hrs by scan-kinetic platform assay. An outline of the steps:
(§2)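 scanKINETIC format on PI3Kα and PI3Kγ. […] Arm C: equilibrated 1 h. Arm B: equilibrated 1 h, diluted 30-fold, then re-equilibrated. Arm D: diluted immediately, then equilibrated. Kd compared with and without the dilution step to judge reversibility.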

The target is the same in assay [13]. Put plainly: Binding affinity to human PI3Kalpha equilibrate for 1 hr by scan-kinetic platform assay. An outline of the steps:
as §2

Assay [14] deals with PI3-kinase p110-alpha/p85-alpha (Homo sapiens) (UniProt P27986+P42336). Put plainly: Binding affinity to PI3Kalpha/p85alpha (unknown origin) assessed as covalent modification at Lys802 residue at 4 uM measured for 3/300 secs by hydrogen-deuterium exchange mass spectrometry. It counts as protein-complex assay. The procedure, abridged:
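PI3Kα (p110α/p85α) preincubated 30 min at 2 μM with 4 μM inhibitor or DMSO (5% final). Diluted to 0.4 μM in 50 μL for deuterium exchange at 3 s on ice and 300 s at 20 °C. Quenched with ice-cold 2 M guanidine-HCl/3% formic acid, then UPLC-TOF-MS. Peptide changes >5% and >0.4 Da with paired t-test p<0.01 taken as significant.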

T1 sequence (P42336 whole entry, canonical isoform): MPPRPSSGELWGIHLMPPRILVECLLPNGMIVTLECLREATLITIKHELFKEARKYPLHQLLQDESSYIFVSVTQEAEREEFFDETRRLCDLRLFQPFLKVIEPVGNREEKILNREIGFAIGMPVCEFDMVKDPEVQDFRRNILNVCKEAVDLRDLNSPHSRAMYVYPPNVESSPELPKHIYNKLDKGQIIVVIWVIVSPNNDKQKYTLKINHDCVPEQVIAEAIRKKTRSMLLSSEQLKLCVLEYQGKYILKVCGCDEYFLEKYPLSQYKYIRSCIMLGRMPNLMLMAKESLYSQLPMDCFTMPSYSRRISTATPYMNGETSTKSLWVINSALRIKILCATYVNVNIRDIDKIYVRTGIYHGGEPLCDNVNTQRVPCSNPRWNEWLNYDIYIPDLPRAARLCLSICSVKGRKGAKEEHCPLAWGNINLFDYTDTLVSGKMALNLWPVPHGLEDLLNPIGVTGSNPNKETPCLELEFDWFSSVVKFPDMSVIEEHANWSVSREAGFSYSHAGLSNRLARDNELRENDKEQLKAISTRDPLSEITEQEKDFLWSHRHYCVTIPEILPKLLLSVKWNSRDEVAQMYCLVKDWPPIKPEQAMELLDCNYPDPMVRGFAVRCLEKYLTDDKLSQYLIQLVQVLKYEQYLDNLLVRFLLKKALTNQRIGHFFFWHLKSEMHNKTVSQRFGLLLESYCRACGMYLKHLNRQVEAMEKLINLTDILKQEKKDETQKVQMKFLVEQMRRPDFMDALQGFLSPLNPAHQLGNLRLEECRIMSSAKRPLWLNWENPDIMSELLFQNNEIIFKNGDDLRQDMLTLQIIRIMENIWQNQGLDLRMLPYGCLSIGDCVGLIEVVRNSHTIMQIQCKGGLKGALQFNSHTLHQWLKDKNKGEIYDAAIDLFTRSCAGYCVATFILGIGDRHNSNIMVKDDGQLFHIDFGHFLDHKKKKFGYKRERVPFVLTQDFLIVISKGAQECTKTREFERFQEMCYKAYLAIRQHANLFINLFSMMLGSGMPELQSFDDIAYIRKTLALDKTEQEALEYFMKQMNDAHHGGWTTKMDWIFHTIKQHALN

On to `CO/C=C/C(=O)c1cc2c3c(c(N)cc(NC(=O)C(C)C)c3n1)N=C2`, for which the Kd in assay [1] came to 0.88 nM; in assay [2] it was 5.7 nM; in assay [3] it was 3.5 nM; in assay [4], 4.9 nM; in assay [5], 4.6 µM; in assay [6] it was 10 nM. The Kd in assay [12] lay within 0.43 to 0.45 nM; in assay [13] it was 0.65 to 0.68 nM. Further, the result in [7], in assay [8] and in [14] was Active. The half-maximal inhibitory concentration (IC50) in assay [9] and in assay [10] was 3 nM throughout. The inhibition result in assay [11] is “inactive”.
